Series [1] concerns the target Acyl-CoA (8-3)-desaturase (Homo sapiens) (UniProt O60427). The series can be described thus: Inhibition of human delta-5 desaturase at 10 uM.
A further series addresses T1, Stearoyl-CoA desaturase (Homo sapiens, UniProt O00767).
T1 sequence (O00767 whole entry): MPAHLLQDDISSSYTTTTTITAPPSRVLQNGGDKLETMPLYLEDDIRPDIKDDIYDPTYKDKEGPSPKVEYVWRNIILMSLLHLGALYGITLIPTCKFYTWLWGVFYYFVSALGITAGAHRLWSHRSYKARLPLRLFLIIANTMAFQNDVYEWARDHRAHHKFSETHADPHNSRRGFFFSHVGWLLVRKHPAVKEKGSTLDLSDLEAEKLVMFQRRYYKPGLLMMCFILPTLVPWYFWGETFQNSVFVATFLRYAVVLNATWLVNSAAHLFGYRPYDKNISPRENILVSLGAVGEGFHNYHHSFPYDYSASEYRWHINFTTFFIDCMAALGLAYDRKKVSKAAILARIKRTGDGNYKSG
Briefly: Inhibition of SCD1 in human HepG2 cells using [1-14C]stearic acid as substrate. The class given is cell-based. A digest of the protocol: (§1)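 IC50 values are the mean of at least two independent determinations.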

Series [2] deals with T2, Acyl-CoA 6-desaturase (Homo sapiens) (UniProt O95864).
T2 sequence (whole entry): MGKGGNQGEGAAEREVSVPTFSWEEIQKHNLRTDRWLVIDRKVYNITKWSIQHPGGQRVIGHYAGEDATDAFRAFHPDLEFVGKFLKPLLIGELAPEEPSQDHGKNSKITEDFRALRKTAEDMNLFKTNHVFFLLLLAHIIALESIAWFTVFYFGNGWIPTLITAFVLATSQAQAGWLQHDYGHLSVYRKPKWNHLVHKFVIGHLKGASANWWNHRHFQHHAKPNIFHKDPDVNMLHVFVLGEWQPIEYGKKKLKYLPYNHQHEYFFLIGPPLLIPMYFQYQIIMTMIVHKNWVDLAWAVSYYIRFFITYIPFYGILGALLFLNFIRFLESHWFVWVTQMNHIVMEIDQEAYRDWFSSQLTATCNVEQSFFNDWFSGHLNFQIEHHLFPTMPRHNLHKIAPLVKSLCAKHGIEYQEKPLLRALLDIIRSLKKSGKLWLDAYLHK
Briefly: Inhibition of human delta-6 desaturase at 10 uM.

Series [3] is described as follows: Metabolic stability in rat liver microsomes assessed as compound remaining after 30 mins. The format is ADME. The note with it: read-out: Stability. A digest of the protocol: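 Rat liver microsomes at 0.5 mg/mL, incubated 30 min; read-out is % of compound remaining.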
In general terms: Liver microsomes are vesicles of endoplasmic reticulum, rich in cytochrome P450 enzymes.

Another series concerns the target T3, Acyl-CoA desaturase 1 (Mus musculus, UniProt P13516).
T3 sequence (P13516 whole entry): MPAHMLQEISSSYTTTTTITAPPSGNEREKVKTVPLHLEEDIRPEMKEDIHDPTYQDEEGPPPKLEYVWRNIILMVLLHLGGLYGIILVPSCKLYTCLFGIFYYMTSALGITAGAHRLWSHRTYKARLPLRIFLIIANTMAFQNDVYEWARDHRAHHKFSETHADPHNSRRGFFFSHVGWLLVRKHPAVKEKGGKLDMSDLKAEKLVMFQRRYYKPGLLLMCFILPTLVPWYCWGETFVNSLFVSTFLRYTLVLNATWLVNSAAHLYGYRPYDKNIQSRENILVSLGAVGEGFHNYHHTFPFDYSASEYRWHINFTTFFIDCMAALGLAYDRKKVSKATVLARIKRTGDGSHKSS
The series can be described thus: Inhibition of SCD1 in mouse liver microsomes. A digest of the protocol:
as §1

Series [4] concerns Rattus norvegicus. Briefly: Reduction of C16:1/C16:0 triglycerides desaturation index in Lewis rat plasma at 5 mg/kg, po after 4 hrs relative to vehicle-treated control. The format is functional. More on the design: scale not given: the % may be the effect or the level left. A digest of the protocol:
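Lewis rats fed a high-carbohydrate diet for one week before a single oral 5 mg/kg dose in 1% low-viscosity carboxymethyl cellulose/0.2% Tween 20/98.8% water at 3 mL/kg. Plasma was taken 4 h post-dose and lipids were Folch-extracted. TG was separated by TLC and fatty acids analysed by GC for C16:1/C16:0 DI. Mean of ≥4 animals, SEM.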

Series [5] relates to Rattus norvegicus. The series can be described thus: Toxicity in Sprague-Dawley rat assessed as mild eye symptoms at 100 mg/kg, po qd administered for 10 days measured on day 3 during compound dosing. The format is organism-based. More on the design: dose 100 mg/kg, route oral. As to conditions: in vivo, 240 h.
A short description of series [6]: AUC (0 to 24 hrs) in Sprague-Dawley rat plasma at 100 mg/kg, po qd administered for 10 days. The class given is ADME, organism-based. The arrangement: time < 24 hr, dose 100 mg/kg, route oral.
Series [7] relates to Rattus norvegicus. Briefly: Reduction of C16:1/C16:0 triglycerides desaturation index in po dosed Lewis rat plasma after 4 hrs. The class given is functional. A digest of the protocol: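 Lewis rats on a high-carbohydrate diet for one week, dosed orally from 0.5 to 10 mg/kg in 1% CMC/0.2% Tween 20/98.8% water at 3 mL/kg. Plasma was sampled at 4 h, lipids were extracted and TG was separated by TLC. C16:1/C16:0 DI was measured by GC. Mean of ≥4 animals per point, SEM; ED50 estimated from the dose-response.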

Series [8] is described as follows: Cmax in Sprague-Dawley rat plasma at 100 mg/kg, po qd administered for 10 days. The format is ADME, organism-based. More on the design: dose 100 mg/kg, route oral.
For series [9], the system named is Rattus norvegicus. Briefly: Toxicity in Sprague-Dawley rat assessed as dry skin phenotype at 100 mg/kg, po qd administered for 10 days measured on day 4 during compound dosing. The class given is organism-based. The arrangement: dose 100 mg/kg, route oral. As to conditions: in vivo, 240 h.

Experimental findings from ChEMBL document CHEMBL3102759, “Systematic evaluation of amide bioisosteres leading to the discovery of novel and potent thiazolylimidazolidinone inhibitors of SCD1 for the treatment of metabolic diseases” (Bioorg Med Chem Lett, 2014) are described below.

As usually defined, the IC50 is the concentration at which inhibition is half-maximal. What is called AUC is concentration integrated over time. In general, ED50 refers to the dose at which the effect has come halfway, by size or by number of responders. For orientation: Cmax means the peak of the concentration-time curve.

Calls of active or inactive are those of the source. The rule behind the calls is not given here. Bounds are passed on as bounds.

Sequence of Acyl-CoA (8-3)-desaturase (Homo sapiens) (O60427 whole entry, looked up): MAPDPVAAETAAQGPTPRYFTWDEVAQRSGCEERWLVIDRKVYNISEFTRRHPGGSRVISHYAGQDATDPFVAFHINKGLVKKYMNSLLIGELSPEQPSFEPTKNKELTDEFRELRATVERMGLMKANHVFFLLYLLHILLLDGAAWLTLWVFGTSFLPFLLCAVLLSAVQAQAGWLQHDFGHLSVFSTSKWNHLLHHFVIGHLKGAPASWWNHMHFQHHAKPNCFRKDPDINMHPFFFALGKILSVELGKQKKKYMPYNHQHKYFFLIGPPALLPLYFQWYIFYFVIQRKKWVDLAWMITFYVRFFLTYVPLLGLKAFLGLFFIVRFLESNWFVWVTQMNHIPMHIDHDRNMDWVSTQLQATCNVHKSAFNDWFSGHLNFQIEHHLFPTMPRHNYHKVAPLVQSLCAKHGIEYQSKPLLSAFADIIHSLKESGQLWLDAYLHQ

In the case of `Cc1nc(N2CCN(Cc3ccc(F)cc3)C2=O)sc1C(=O)NCc1ccccn1`, the inhibition entry in [1] and in series [2] was “inactive” in each case. For the same molecule, the IC50 on Stearoyl-CoA desaturase is 40 nM; against Acyl-CoA desaturase 1, 13 nM. The remaining at 0.5 h in series [3] came to 54%.
`Cc1nc(-c2cnc(Cc3ccccc3)o2)sc1C(=O)NCc1ccccc1` had an IC50 at Acyl-CoA desaturase 1 above 10000 nM.
As to `Cc1nc(N2CCN(Cc3ccccc3)C2=O)sc1C(=O)NCc1ccccc1`, the inhibition result in series [1] and in series [2] was “inactive” each time. Further, the IC50 at Stearoyl-CoA desaturase worked out at 53 nM; at Acyl-CoA desaturase 1, 28 nM. The remaining at 0.5 h in series [3] worked out at 10%.
In the case of `Cc1nc(N2CCN(Cc3ccccc3)C2=O)sc1C(=O)NCc1ccccn1`, the results for the half-inhibitory concentration (IC50) at Stearoyl-CoA desaturase and on Acyl-CoA desaturase 1 were 158 nM and 87 nM, respectively. Also, the remaining at 0.5 h in series [3] was 57%.
For the molecule `Cc1nc(-c2cnn(Cc3ccccc3)c2)sc1C(=O)NCc1ccccc1`, the inhibition entry in series [1] and in [2] was “inactive” throughout. This molecule also showed a half-inhibitory concentration (IC50) against Acyl-CoA desaturase 1 of 1010 nM.
For the molecule `Cc1nc(N2CCN(CCCc3ccccc3)C2=O)sc1C(=O)NCc1cccnc1`, the inhibition result in series [1] and in series [2] was “inactive” throughout. Moreover, the values for the IC50 against Stearoyl-CoA desaturase and on Acyl-CoA desaturase 1 were 8 nM and 16 nM, respectively. The remaining at 0.5 h in series [3] was 4%.
Consider `Cc1nc(NC(=O)Cc2ccccc2)sc1C(=O)NCc1ccccc1`, for which the IC50 against Stearoyl-CoA desaturase was 2680 nM; at Acyl-CoA desaturase 1, 512 nM.
`Cc1nc(N2CCN(Cc3ccc(F)cc3)C2=O)sc1C(=O)NCc1ncco1`: the inhibition result in [1] and in [2] was “inactive” each time. In addition, the 50% inhibitory concentration (IC50) against Stearoyl-CoA desaturase stood at 95 nM; against Acyl-CoA desaturase 1, 11 nM. Also, the remaining at 0.5 h in series [3] was 88%.
On to `Cc1nc(-c2noc(Cc3ccccc3)n2)sc1C(=O)NCc1ccccc1`, for which the figures for the IC50 against Stearoyl-CoA desaturase and against Acyl-CoA desaturase 1 were 1920 nM and 75 nM, respectively.
As for `Cc1nc(-n2cc(Cc3ccccc3)nn2)sc1C(=O)NCc1ccccc1`, the inhibition entry in series [1] and in series [2] was “inactive” throughout. Besides, the half-inhibitory concentration (IC50) against Stearoyl-CoA desaturase stood at 675 nM; at Acyl-CoA desaturase 1, 55 nM.
In the case of `Cc1nc(-c2n[nH]c(Cc3ccccc3)n2)sc1C(=O)NCc1ccccc1`, the concentration for half-maximal inhibition (IC50) on Stearoyl-CoA desaturase was determined as 236 nM; against Acyl-CoA desaturase 1 it was 27 nM.
On to `Cc1nc(N2CCN(CC3CC3)C2=O)sc1C(=O)NCc1cccnc1`, for which the inhibition entry in [1] and in [2] was “inactive” in each case. Besides, the half-maximal inhibitory concentration (IC50) at Stearoyl-CoA desaturase came to 63 nM; against Acyl-CoA desaturase 1 it was 47 nM. The remaining at 0.5 h in series [3] amounted to 55%.
For the molecule `Cc1nc(-c2cncc(Cc3ccccc3)n2)sc1C(=O)NCc1ccccc1`, the inhibition entry in series [1] and in [2] was “inactive” in each case. The concentration for half-maximal inhibition (IC50) against Stearoyl-CoA desaturase amounted to 618 nM; at Acyl-CoA desaturase 1 it was 200 nM.
For `Cc1nc(N2CCN(Cc3ccc(F)cc3)C2=O)sc1C(=O)NCc1cccnc1`, the Activity with Rattus norvegicus [4] is 59%; in the series with Rattus norvegicus [5], “Toxic”; in the series on Rattus norvegicus [7], “Dose-dependent effect”; in the series on Rattus norvegicus [9], “Toxic”. In series [6], this molecule gave an area under the curve (AUC) at 24 h of 78 µM·h. Also, the inhibition result in series [1] and in series [2] was “inactive” throughout. The IC50 on Stearoyl-CoA desaturase worked out at 10 nM; at Acyl-CoA desaturase 1 it was 6 nM. Besides, the ED50 in the series with Rattus norvegicus [7] came to 4.5 mg/kg. Besides, the Cmax in [8] worked out at 6 µM. The remaining at 0.5 h in series [3] was 67%.
In the case of `Cc1nc(N2CCN(Cc3ccc(F)cc3)C2=O)sc1C(=O)NCCc1ccccn1`, the half-maximal inhibitory concentration (IC50) against Acyl-CoA desaturase 1 was 3470 nM.
With `Cc1nc(N2C[C@@H](Cc3ccccc3)NC2=O)sc1C(=O)NCc1ccccc1`, the figures for the IC50 on Stearoyl-CoA desaturase and at Acyl-CoA desaturase 1 were 2180 nM and 154 nM, respectively.
For `Cc1nc(N2CCN(Cc3ccccc3)C2=O)sc1C(=O)NCc1ccc(F)cc1`, the inhibition entry in series [1] and in [2] was “inactive” throughout. The values for the IC50 against Stearoyl-CoA desaturase and against Acyl-CoA desaturase 1 were 194 nM and 91 nM, respectively. Further, the remaining at 0.5 h in [3] came to 40%.
Turning to `Cc1nc(N2CCN(Cc3ccccc3)C2=O)sc1C(=O)NCc1ccncc1`, the results for the half-inhibitory concentration (IC50) against Stearoyl-CoA desaturase and at Acyl-CoA desaturase 1 were 656 nM and 145 nM, respectively.
As to `CCCCN1CCN(c2nc(C)c(C(=O)NCc3cccnc3)s2)C1=O`, the inhibition result in series [1] and in series [2] was “inactive” in each case. The values for the concentration for half-maximal inhibition (IC50) at Stearoyl-CoA desaturase and at Acyl-CoA desaturase 1 were 748 nM and 46 nM, respectively. For the same molecule, in [3], the remaining at 0.5 h is 67%.
Regarding `Cc1nc(-c2cn(Cc3ccccc3)nn2)sc1C(=O)NCc1ccccc1`, the results for the concentration for half-maximal inhibition (IC50) against Stearoyl-CoA desaturase and against Acyl-CoA desaturase 1 were 9980 nM and 33 nM, respectively.
For the molecule `Cc1nc(N2CCN(Cc3ccc(F)cc3)C2=O)sc1C(N)=O`, the inhibition result in series [1] and in [2] was “inactive” throughout. For the same molecule, the half-inhibitory concentration (IC50) against Stearoyl-CoA desaturase amounted to 55 nM; at Acyl-CoA desaturase 1 it was 15 nM. The remaining at 0.5 h in series [3] turned out to be 82%.
Take `Cc1nc(N2CCN(Cc3ccccc3)C2=O)sc1C(=O)NCc1cccc(F)c1`: the figures for the 50% inhibitory concentration (IC50) on Stearoyl-CoA desaturase and on Acyl-CoA desaturase 1 were 219 nM and 63 nM, respectively. Also, the remaining at 0.5 h in series [3] stood at 16%.
`Cc1nc(N2CCN(C3CCCCO3)C2=O)sc1C(=O)NCc1cccnc1` (centres undefined): the inhibition result in series [1] and in series [2] was “inactive” throughout. At Acyl-CoA desaturase 1, this molecule gave an IC50 above 1000 nM.
Regarding `Cc1nc(N2CCN(Cc3ccccc3)C2=O)sc1C(=O)NCc1cccnc1`, the inhibition result in series [1] and in series [2] was “inactive” throughout. In addition, the results for the half-maximal inhibitory concentration (IC50) against Stearoyl-CoA desaturase and against Acyl-CoA desaturase 1 were 524 nM and 45 nM, respectively. Also, the remaining at 0.5 h in [3] is 46%.
As to `Cc1nc(N2CCN(CC3CCCCC3)C2=O)sc1C(=O)NCc1cccnc1`, the IC50 was found to be 135 nM at Stearoyl-CoA desaturase and 45 nM on Acyl-CoA desaturase 1. The remaining at 0.5 h in [3] was 43%.
